In ChEMBL document CHEMBL3526118, “Combination of GSH trapping and time-dependent inhibition assays as a predictive method of drugs generating highly reactive metabolites” (Drug Metab Dispos, 2011):

Assays:
CYP2C8 [1] = biological target: T1, CYP2C8 (Homo sapiens, UniProt P10632); assay: in vitro
T1 sequence (P10632 whole entry): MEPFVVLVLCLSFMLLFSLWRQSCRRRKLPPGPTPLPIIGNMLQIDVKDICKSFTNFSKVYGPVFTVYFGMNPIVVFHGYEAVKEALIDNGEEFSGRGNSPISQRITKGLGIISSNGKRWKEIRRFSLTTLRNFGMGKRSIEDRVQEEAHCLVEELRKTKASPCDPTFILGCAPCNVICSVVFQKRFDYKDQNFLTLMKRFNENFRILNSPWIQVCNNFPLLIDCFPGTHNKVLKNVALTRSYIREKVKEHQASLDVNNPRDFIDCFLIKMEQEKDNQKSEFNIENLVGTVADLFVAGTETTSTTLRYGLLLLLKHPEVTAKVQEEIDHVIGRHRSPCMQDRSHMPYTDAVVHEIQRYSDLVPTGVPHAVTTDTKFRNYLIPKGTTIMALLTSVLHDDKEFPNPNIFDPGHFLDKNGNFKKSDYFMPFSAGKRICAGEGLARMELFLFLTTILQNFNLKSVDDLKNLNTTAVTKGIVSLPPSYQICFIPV

CYP2D6 [2] = biological target: T2, CYP2D6 (Homo sapiens, UniProt P10635); assay: Time dependent inhibition of CYP2D6 (unknown origin) at 30 uM by LC/MS system; assay type: ADME
Summary of the method: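 Preincubation with HLMs at 1.0 mg/mL in 0.1 M sodium phosphate plus NADPH-generating system for 0 or 30 min, then tenfold dilution into incubation containing 30 μM dextromethorphan for 10 min; chromatographic read-out. Activity relative to controls without inhibitor; inactivation = 100×[1 − %control(30 min)/%control(0 min)], threshold 10%. Initial 100 μM lowered where reversible inhibition was strong.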

Liver microsome [3] = assay: Metabolic activation in human liver microsomes assessed as [3H]GSH adduct formation rate measured per mg of protein at 100 uM by [3H]GSH trapping assay
CYP2C9 [4] = biological target: T3, CYP2C9 (Homo sapiens, UniProt P11712); assay: Time dependent inhibition of CYP2C9 (unknown origin) at 30 uM by LC/MS system; assay type: ADME
Summary of the method: (§1)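 Human liver microsomes at 1.0 mg/mL were preincubated 0 or 30 min with compound and NADPH-generating system in 0.1 M sodium phosphate, then diluted ten-fold into incubation containing 200 μM tolbutamide (final) for 10 min to probe CYP2C9. Percent of matched no-inhibitor control was determined at each time. Inactivation = 100 × [1 − ratio of 30-min to 0-min values]; 10% threshold.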

CYP3A4 [5] = biological target: T4, CYP3A4 (Homo sapiens, UniProt P08684); assay: in vitro
CYP1A2 = biological target: T5, CYP1A2 (Homo sapiens, UniProt P05177); assay: in vitro
T5 sequence (P05177 whole entry): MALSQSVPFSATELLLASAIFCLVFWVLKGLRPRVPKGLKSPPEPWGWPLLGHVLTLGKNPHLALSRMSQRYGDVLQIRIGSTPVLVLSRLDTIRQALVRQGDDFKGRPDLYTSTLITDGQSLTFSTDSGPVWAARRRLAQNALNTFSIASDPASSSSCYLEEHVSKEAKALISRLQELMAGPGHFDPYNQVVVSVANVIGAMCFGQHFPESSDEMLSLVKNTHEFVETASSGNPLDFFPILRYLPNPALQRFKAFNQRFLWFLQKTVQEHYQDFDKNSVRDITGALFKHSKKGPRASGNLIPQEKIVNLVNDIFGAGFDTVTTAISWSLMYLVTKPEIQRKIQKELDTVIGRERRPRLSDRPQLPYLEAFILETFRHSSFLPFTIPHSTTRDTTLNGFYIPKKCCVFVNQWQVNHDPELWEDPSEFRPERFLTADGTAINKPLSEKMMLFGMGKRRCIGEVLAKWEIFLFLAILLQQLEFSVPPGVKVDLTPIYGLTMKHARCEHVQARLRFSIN

CYP2C19 = CYP2C19 (Homo sapiens, UniProt P33261); assay: in vitro
CYP2B6 [6] = biological target: T6, CYP2B6 (Homo sapiens, UniProt P20813); assay: Time dependent inhibition of CYP2B6 (unknown origin) at 3 uM by LC/MS system; assay type: ADME
T6 sequence (P20813 whole entry): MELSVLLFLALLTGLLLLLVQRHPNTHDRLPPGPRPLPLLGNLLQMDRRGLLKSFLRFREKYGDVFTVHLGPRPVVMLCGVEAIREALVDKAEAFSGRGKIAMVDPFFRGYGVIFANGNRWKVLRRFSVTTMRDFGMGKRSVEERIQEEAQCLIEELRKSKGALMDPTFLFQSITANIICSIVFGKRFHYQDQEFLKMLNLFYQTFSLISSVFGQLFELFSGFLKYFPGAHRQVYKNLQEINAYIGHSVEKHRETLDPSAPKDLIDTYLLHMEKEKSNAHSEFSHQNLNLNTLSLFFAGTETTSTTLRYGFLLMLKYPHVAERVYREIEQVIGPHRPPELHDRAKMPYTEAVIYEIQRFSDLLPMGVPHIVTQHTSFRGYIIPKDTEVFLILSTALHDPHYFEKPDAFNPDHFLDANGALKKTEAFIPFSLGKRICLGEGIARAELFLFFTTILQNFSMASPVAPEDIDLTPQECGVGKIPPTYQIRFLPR

CYP3A4 [7] = biological target: T4, CYP3A4; assay: Time dependent inhibition of CYP3A4 (unknown origin) at 10 uM by LC/MS system; assay type: ADME
Summary of the method: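 CYP3A4: human liver microsomes at 0.5 mg/mL in preincubation, 0.1 M sodium phosphate, NADPH-generating system, 0 or 30 min. Ten-fold dilution into incubation with 2.5 μM midazolam (final), 10 min. Each value is relative to the matched control without inhibitor. % enzyme inactivation = 100 × [1 − %control(30 min)/%control(0 min)]; 10% threshold.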

CYP2D6 [8] = biological target: T2, CYP2D6; assay: in vitro
Liver microsome [9] = assay: Covalent binding in human liver microsomes measured per mg of protein using radiolabelled compound at 10 uM after 1 hr incubation by liquid scintillation counting
CYP2C9 [10] = biological target: T3, CYP2C9; assay: in vitro
[11] = Intrinsic clearance for reactive metabolites formation assessed as summation of [3H]GSH adduct formation rate-based reactive metabolites formation and cytochrome P450 (unknown origin) inactivation rate-based reactive metabolites formation; conditions: human
[12] = Intrinsic clearance for reactive metabolites formation per mg of protein based on cytochrome P450 (unknown origin) inactivation rate by TDI assay; conditions: human
CYP2B6 [13] = biological target: T6, CYP2B6; assay: Time dependent inhibition of CYP2B6 (unknown origin) at 0.3 uM by LC/MS system; assay type: ADME
Summary of the method: (§2)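 CYP2B6 in human liver microsomes (1.0 mg/mL in preincubation), 0.1 M sodium phosphate, NADPH-generating system. Preincubation 0 or 30 min, then ten-fold dilution into incubation solution containing 50 μM bupropion (final) for 10 min. Activity is expressed as percent of the matched no-inhibitor control. % inactivation = 100 × [1 − control(30 min)/control(0 min)]; threshold 10%.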

Liver microsome [14] = conditions: human, microsomes, 100 µM
CYP2B6 [15] = biological target: T6, CYP2B6; assay: Time dependent inhibition of CYP2B6 (unknown origin) at 30 uM by LC/MS system; assay type: ADME
Summary of the method: as §2

CYP2B6 [16] = biological target: T6, CYP2B6; assay: Time dependent inhibition of CYP2B6 (unknown origin) at 10 uM by LC/MS system; assay type: ADME
Summary of the method: as §2

CYP2C9 [17] = biological target: T3, CYP2C9; assay: Time dependent inhibition of CYP2C9 (unknown origin) at 10 uM by LC/MS system; assay type: ADME
Summary of the method: as §1

CYP2C8 [18] = biological target: T1, CYP2C8; assay: Time dependent inhibition of CYP2C8 (unknown origin) at 3 uM by LC/MS system; assay type: ADME
Summary of the method: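 CYP2C8 in human liver microsomes (1.0 mg/mL in preincubation), 0.1 M sodium phosphate, NADPH-generating system. Preincubation 0 or 30 min, then ten-fold dilution into incubation with 10 μM paclitaxel (final) for 10 min. Activity is taken relative to the matched no-inhibitor control. % inactivation = 100 × [1 − %control(30 min)/%control(0 min)]; threshold 10%.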

Sequence of CYP2C19 (P33261 whole entry): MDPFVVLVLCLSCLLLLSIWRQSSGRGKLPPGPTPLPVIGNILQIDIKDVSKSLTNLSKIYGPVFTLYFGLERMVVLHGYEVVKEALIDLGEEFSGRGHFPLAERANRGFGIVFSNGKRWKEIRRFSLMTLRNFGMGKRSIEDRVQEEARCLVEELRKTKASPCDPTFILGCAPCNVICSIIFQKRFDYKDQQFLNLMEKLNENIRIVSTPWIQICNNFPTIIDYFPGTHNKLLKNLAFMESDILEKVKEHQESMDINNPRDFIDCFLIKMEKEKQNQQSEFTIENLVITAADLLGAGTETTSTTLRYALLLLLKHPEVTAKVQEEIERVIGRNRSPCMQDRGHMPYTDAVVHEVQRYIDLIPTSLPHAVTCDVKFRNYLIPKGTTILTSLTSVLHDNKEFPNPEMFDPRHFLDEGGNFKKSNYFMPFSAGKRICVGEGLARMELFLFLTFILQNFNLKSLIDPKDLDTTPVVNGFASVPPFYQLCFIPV
T4 sequence (P08684 whole entry): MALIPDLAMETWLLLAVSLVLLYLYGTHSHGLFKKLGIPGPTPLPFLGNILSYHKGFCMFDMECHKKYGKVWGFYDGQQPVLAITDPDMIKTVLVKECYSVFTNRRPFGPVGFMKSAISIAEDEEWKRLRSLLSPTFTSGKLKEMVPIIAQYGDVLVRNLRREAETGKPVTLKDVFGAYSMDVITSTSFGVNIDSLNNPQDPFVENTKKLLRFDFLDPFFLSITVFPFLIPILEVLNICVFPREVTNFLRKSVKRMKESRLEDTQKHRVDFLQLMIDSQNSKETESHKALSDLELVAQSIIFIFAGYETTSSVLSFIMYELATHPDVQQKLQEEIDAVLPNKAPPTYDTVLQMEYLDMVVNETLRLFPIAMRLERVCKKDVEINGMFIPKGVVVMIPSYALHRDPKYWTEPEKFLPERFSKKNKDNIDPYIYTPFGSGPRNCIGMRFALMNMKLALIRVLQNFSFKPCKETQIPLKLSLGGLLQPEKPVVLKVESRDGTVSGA
T3 sequence (P11712 whole entry): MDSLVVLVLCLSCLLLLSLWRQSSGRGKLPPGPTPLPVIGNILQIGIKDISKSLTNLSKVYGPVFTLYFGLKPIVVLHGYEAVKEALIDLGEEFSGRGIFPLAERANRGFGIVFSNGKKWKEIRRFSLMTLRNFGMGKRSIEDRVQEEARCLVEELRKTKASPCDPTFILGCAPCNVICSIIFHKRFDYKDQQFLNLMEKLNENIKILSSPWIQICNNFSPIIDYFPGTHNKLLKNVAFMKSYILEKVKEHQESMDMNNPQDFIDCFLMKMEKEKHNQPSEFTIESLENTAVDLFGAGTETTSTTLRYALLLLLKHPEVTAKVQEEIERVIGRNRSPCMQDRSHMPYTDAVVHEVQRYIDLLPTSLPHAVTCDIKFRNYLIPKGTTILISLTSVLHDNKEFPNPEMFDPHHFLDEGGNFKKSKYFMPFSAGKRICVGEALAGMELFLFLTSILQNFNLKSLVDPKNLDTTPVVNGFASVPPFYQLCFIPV
T2 sequence (P10635 whole entry): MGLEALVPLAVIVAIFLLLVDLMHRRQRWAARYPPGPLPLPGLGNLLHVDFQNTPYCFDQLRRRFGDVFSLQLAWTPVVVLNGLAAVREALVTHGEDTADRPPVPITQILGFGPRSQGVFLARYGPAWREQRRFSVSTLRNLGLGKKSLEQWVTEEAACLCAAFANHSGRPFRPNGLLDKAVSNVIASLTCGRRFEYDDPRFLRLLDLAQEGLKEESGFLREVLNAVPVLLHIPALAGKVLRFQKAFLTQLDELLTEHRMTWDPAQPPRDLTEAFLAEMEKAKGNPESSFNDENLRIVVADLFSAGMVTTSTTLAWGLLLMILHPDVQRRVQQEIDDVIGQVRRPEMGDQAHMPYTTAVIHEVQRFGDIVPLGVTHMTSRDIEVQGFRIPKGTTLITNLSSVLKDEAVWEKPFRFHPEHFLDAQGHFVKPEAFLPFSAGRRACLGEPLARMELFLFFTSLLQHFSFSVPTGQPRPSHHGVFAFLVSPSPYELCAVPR

Row | inhibition at 100 µM (CYP2C8 [1]) | Drug metabolism (Liver microsome [3]) | inhibition at 100 µM (CYP1A2) | inhibition at 10 µM (CYP3A4 [7]) | inhibition at 100 µM (CYP2D6 [8]) | PB (Liver microsome [9]) | clearance [11] | clearance [12] | inhibition at 100 µM (CYP2C19; microsomes) | Structure (SMILES) | inhibition at 30 µM (CYP2D6 [2]) | inhibition at 30 µM (CYP2C9 [4]) | inhibition at 100 µM (CYP2C19; human liver microsomes) | further results
1 | < 10% | 23.6 pmol/min | < 10% |  | < 10% | 417.4 pmol | 1.08 µL/min/mg | 0.848 µL/min/mg | 10% | COC(=O)[C@H](c1ccccc1Cl)N1CCc2sccc2C1 [CLOPIDOGREL] |  |  |  | inhibition at 100 µM (CYP2C9 [10]): < 10%; inhibition at 0.3 µM (CYP2B6 [13]): 44%; CLH (Liver microsome [14]): 0.236 µL/min/mg
2 | < 10% | metabolite_not_detected | < 10% | < 10% |  | 13 pmol |  |  | < 10% | Cc1ccc(-c2cc(C(F)(F)F)nn2-c2ccc(S(N)(=O)=O)cc2)cc1 [CELECOXIB] | < 10% | < 10% |  | inhibition at 30 µM (CYP2B6 [15]): < 10%
3 |  | metabolite_not_detected | 11% | 43% | < 10% | 36.4 pmol | 0.207 µL/min/mg | 0.207 µL/min/mg |  | COc1cc(C(=O)NS(=O)(=O)c2ccccc2C)ccc1Cc1cn(C)c2ccc(NC(=O)OC3CCCC3)cc12 [ZAFIRLUKAST] |  |  | < 10% | inhibition at 10 µM (CYP2B6 [16]): < 10%; inhibition at 10 µM (CYP2C9 [17]): < 10%; inhibition at 3 µM (CYP2C8 [18]): < 10%

Row | Structure (SMILES) | inhibition at 100 µM (CYP2C8 [1]) | Drug metabolism (Liver microsome [3]) | inhibition at 100 µM (CYP1A2) | inhibition at 10 µM (CYP3A4 [7]) | inhibition at 100 µM (CYP2D6 [8]) | PB (Liver microsome [9]) | clearance [11] | clearance [12] | inhibition at 100 µM (CYP2C19; microsomes) | inhibition at 30 µM (CYP2D6 [2]) | inhibition at 30 µM (CYP2C9 [4]) | inhibition at 100 µM (CYP2C19; human liver microsomes) | further results
4 | CCOC(=O)C1=C(COCCN)NC(C)=C(C(=O)OC)C1c1ccccc1Cl (configuration not stated) [AMLODIPINE] | < 10% | metabolite_not_detected | < 10% | < 10% | < 10% | 7.1 pmol |  |  |  | < 10% | < 10% | < 10% | inhibition at 100 µM (CYP3A4 [5]): 42%; inhibition at 3 µM (CYP2B6 [6]): < 10%
